Reference: ChEMBL document CHEMBL1159047, “Synthesis and biological evaluation of antitumour-active betulin derivatives” (Bioorg Med Chem, 2010)
The source made the active and inactive calls. The calls are words filed in the database; no cut-off is given here.

How the values were obtained:
HCT-8 = test: Cytotoxicity against human HCT8 cells after 96 hrs by SRB assay; format: functional, cell-based; conditions: HCT-8, 96 h
In short: (§1)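 Monolayer cells grown in RPMI 1640 with 10% heat-inactivated FBS and penicillin/streptomycin at 37 °C, 5% CO2. Cells were seeded and, after 24 h, exposed to serial dilutions (0–30 µM; DMSO or DMF ≤0.5% final) for 96 h. They were then fixed with 10% TCA at 4 °C, stained with 0.4% SRB and dissolved in 10 mM Tris, with absorbance read at 570 nm. IC50 comes from semi-log dose–response curves of survival versus untreated controls, from ≥3 independent experiments.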

MCF7 = test: Cytotoxicity against human MCF7 cells after 96 hrs by SRB assay; format: functional, cell-based; conditions: MCF7, 96 h; in short: as §1
8505C [1] = test: Cytotoxicity against human 8505C cells after 96 hrs by SRB assay; format: functional, cell-based; in short: as §1
A549 [2] = test: Growth inhibition of human A549 cells at 30 uM after 96 hrs by SRB assay; format: functional, cell-based
In short: (§2)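 Same SRB set-up: RPMI 1640 with 10% FBS at 37 °C, 5% CO2, and a 96 h exposure starting 24 h after seeding (DMSO or DMF ≤0.5% final). Percent viable cells relative to untreated controls is read at 30 µM, the top concentration of the 0–30 µM dilution series. Cells were fixed with TCA, stained with SRB and read at 570 nm; ≥3 independent experiments.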

DLD-1 [3] = test: Growth inhibition of human DLD1 cells at 30 uM after 96 hrs by SRB assay; format: functional, cell-based; in short: as §2
518A2 = test: Growth inhibition of human 518A2 cells at 30 uM after 96 hrs by SRB assay; format: functional, cell-based; in short: as §2
HCT-116 = test: Cytotoxicity against human HCT116 cells after 96 hrs by SRB assay; format: functional, cell-based; conditions: HCT-116, 96 h; in short: as §1
HT-29 [4] = test: Cytotoxicity against human HT-29 cells after 96 hrs by SRB assay; format: functional, cell-based; conditions: HT-29, 96 h; in short: as §1
SW-1736 [5] = test: Growth inhibition of human SW1736 cells at 30 uM after 96 hrs by SRB assay; format: functional, cell-based; in short: as §2
SW480 [6] = test: Cytotoxicity against human SW480 cells after 96 hrs by SRB assay; format: functional, cell-based; conditions: SW480, 96 h; in short: as §1
A2780 [7] = test: Growth inhibition of human A2780 cells at 30 uM after 96 hrs by SRB assay; format: functional, cell-based; in short: as §2
[8] = Cytotoxicity against human Liposarcoma cells after 96 hrs by SRB assay; format: functional, cell-based; in short: as §1
A-431 = test: Cytotoxicity against human A431 cells after 96 hrs by SRB assay; format: functional, cell-based; conditions: A-431, 96 h; in short: as §1
[9] = Cytotoxicity against human A253 cells after 96 hrs by SRB assay; format: functional, cell-based; conditions: A253, 96 h; in short: as §1
FaDu [10] = test: Growth inhibition of human FADU cells at 30 uM after 96 hrs by SRB assay; format: functional, cell-based; in short: as §2
A2780 [11] = test: Cytotoxicity against human A2780 cells after 96 hrs by SRB assay; format: functional, cell-based; conditions: A2780, 96 h; in short: as §1
[12] = Cytotoxicity against human 518A2 cells after 96 hrs by SRB assay; format: functional, cell-based; conditions: 518A2, 96 h; in short: as §1
FaDu [13] = test: Cytotoxicity against human FADU cells after 96 hrs by SRB assay; format: functional, cell-based; in short: as §1
A549 [14] = test: Cytotoxicity against human A549 cells after 96 hrs by SRB assay; format: functional, cell-based; conditions: A549, 96 h; in short: as §1
DLD-1 [15] = test: Cytotoxicity against human DLD1 cells after 96 hrs by SRB assay; format: functional, cell-based; conditions: DLD-1, 96 h; in short: as §1
SW-1736 [16] = test: Cytotoxicity against human SW1736 cells after 96 hrs by SRB assay; format: functional, cell-based; conditions: SW-1736, 96 h; in short: as §1
Homo sapiens = organism: Homo sapiens; test: Growth inhibition of human Liposarcoma cells at 30 uM after 96 hrs by SRB assay; format: functional; in short: as §2
8505C [17] = test: Growth inhibition of human 8505C cells at 30 uM after 96 hrs by SRB assay; format: functional, cell-based; in short: as §2
SW480 [18] = test: Growth inhibition of human SW480 cells at 30 uM after 96 hrs by SRB assay; format: functional, cell-based; in short: as §2
HT-29 [19] = test: Growth inhibition of human HT-29 cells at 30 uM after 96 hrs by SRB assay; format: functional, cell-based; in short: as §2

SMILES | IC50 (HCT-8) [µM] | IC50 (MCF7) [µM] | IC50 (8505C [1]) [µM] | IC50 (HCT-116) [µM] | IC50 (HT-29 [4]) [µM] | IC50 (SW480 [6]) [µM] | IC50 [8] [µM] | IC50 (A-431) [µM] | IC50 [9] [µM] | IC50 (A2780 [11]) [µM] | IC50 [12] [µM] | IC50 (FaDu [13]) [µM] | IC50 (A549 [14]) [µM] | IC50 (DLD-1 [15]) [µM] | IC50 (SW-1736 [16]) [µM] | other results
C=C(C)[C@@H]1CC[C@]2([C@H]3CO3)CC[C@]3(C)[C@H](CC[C@@H]4[C@@]5(C)CC[C@H](O)C(C)(C)[C@@H]5CC[C@]43C)[C@@H]12 | 24.6 | 28.6 | 24.3 | 20.3 | 18.2 | 16.8 | 24.7 | 23.5 | 20.1 | – | – | – | – | – | – | growth inhibition (GI) (A549 [2]): inactive; growth inhibition (GI) (DLD-1 [3]): inactive; growth inhibition (GI) (518A2): inactive; growth inhibition (GI) (SW-1736 [5]): inactive; growth inhibition (GI) (A2780 [7]): inactive; growth inhibition (GI) (FaDu [10]): inactive
C=C(C)[C@@H]1CC[C@]2([C@@H]3CO3)CC[C@]3(C)[C@H](CC[C@@H]4[C@@]5(C)CC[C@H](O)C(C)(C)[C@@H]5CC[C@]43C)[C@@H]12 | 20.6 | 23.6 | 22.3 | 19.9 | 15.4 | 16.2 | 22.4 | 20.1 | 18.8 | 28.2 | 26.8 | – | – | – | – | growth inhibition (GI) (A549 [2]): inactive; growth inhibition (GI) (DLD-1 [3]): inactive; growth inhibition (GI) (SW-1736 [5]): inactive; growth inhibition (GI) (FaDu [10]): inactive
C=C(C)[C@@H]1CC[C@]2(C(=O)O)CC[C@]3(C)[C@H](CC[C@@H]4[C@@]5(C)CC[C@H](O)C(C)(C)[C@@H]5CC[C@]43C)[C@@H]12 [BETULINIC ACID] | – | – | – | – | – | – | 9.7 | – | – | – | – | – | – | – | – | –
C=C(C)[C@@H]1CC[C@]2([C@H](O)[C@H]3C=CC(=O)O3)CC[C@]3(C)[C@H](CC[C@@H]4[C@@]5(C)CC[C@H](OC(C)=O)C(C)(C)[C@@H]5CC[C@]43C)[C@@H]12 | 14.7 | 12.5 | 17 | 8.5 | 29.9 | 12.8 | 15.9 | 8.9 | 15.7 | 8.8 | 16.5 | 12.3 | 17 | 16.3 | 14.7 | –
C=C(C)[C@@H]1CC[C@]2(C(=O)CC(=O)OCC)CC[C@]3(C)[C@H](CC[C@@H]4[C@@]5(C)CC[C@H](OC(C)=O)C(C)(C)[C@@H]5CC[C@]43C)[C@@H]12 | 3 | 6.8 | 2.3 | 2.4 | 12 | 2.2 | 2.2 | 2.6 | 2.2 | 1.8 | 2.5 | 3 | 2.2 | 3.9 | 2.3 | –
C=C(C)[C@@H]1CC[C@]2([C@H](O)CC(=O)CC(=O)OCC)CC[C@]3(C)[C@H](CC[C@@H]4[C@@]5(C)CC[C@H](OC)C(C)(C)[C@@H]5CC[C@]43C)[C@@H]12 | 12.5 | 20.7 | 17.6 | 14.6 | 16.8 | 15.3 | 17.8 | 20.7 | 17 | 12.1 | 19.4 | 16.2 | 14.6 | 14 | 13.8 | –
C=C(C)[C@@H]1CC[C@]2([C@H](O)CC(=O)OCC)CC[C@]3(C)[C@H](CC[C@@H]4[C@@]5(C)CC[C@H](OC(C)=O)C(C)(C)[C@@H]5CC[C@]43C)[C@@H]12 | 16.5 | 27.3 | – | 13 | 21.8 | – | – | 18.7 | – | 21 | – | – | 28.2 | – | 23.5 | growth inhibition (GI) (Homo sapiens): inactive; growth inhibition (GI) (DLD-1 [3]): inactive; growth inhibition (GI) (8505C [17]): inactive; growth inhibition (GI) (518A2): inactive; growth inhibition (GI) (SW480 [18]): inactive; growth inhibition (GI) (FaDu [10]): inactive
CCOC(=O)CC(=O)C[C@H]1O[C@@H]2[C@@H]3[C@H]4CC[C@@H]5[C@@]6(C)CC[C@H](OC(C)=O)C(C)(C)[C@@H]6CC[C@@]5(C)[C@]4(C)CC[C@@]31CCC2(C)C | 6.1 | 9.2 | 8.9 | 7 | 13.2 | 5.8 | 10.5 | 9.8 | 10.9 | 4.7 | 10.4 | 7 | 5.2 | 7.2 | 11.3 | –
C=C(C)[C@@H]1CC[C@]2([C@H](O)[C@H]3CCOC3=O)CC[C@]3(C)[C@H](CC[C@@H]4[C@@]5(C)CC[C@H](OC(C)=O)C(C)(C)[C@@H]5CC[C@]43C)[C@@H]12 | 8.3 | 11.7 | 22.2 | 10.7 | – | 16.4 | 17.4 | 11.7 | 16.8 | 12.4 | 17.9 | 17.5 | 21.1 | 17.4 | 18.5 | growth inhibition (GI) (HT-29 [19]): inactive
C=C(C)[C@@H]1CC[C@]2(C(=O)[C@H]3CCOC3=O)CC[C@]3(C)[C@H](CC[C@@H]4[C@@]5(C)CC[C@H](OC(C)=O)C(C)(C)[C@@H]5CC[C@]43C)[C@@H]12 (mixture of isomers) | 7.8 | 7.7 | 9.2 | 6.2 | 14.8 | 9.6 | 10 | 7.3 | 7 | 6.4 | 9.5 | 5.8 | 5.5 | 9.5 | 6.2 | –
C=C(C)[C@@H]1CC[C@]2(C(=O)CC(=O)OCC)CC[C@]3(C)[C@H](CC[C@@H]4[C@@]5(C)CC[C@H](OC)C(C)(C)[C@@H]5CC[C@]43C)[C@@H]12 | 4.1 | 4.7 | 7.9 | 3.6 | 4.1 | 5.9 | 6.4 | 3.9 | 7.4 | 4.3 | 6.3 | 6.5 | 5.3 | 7.9 | 7.2 | –
C=C(C)[C@@H]1CC[C@]2([C@@H]3O[C@H]3C(=O)N(CC)CC)CC[C@]3(C)[C@H](CC[C@@H]4[C@@]5(C)CC[C@H](OC(C)=O)C(C)(C)[C@@H]5CC[C@]43C)[C@@H]12 | 2.7 | 4.6 | 8.3 | 2.3 | 9.6 | 6 | 7.7 | 4.3 | 3.5 | 4.7 | 7 | 5.9 | 5.6 | 7.9 | 2.7 | –
C=C(C)[C@@H]1CC[C@]2([C@H](O)CC(=O)CC(=O)OCC)CC[C@]3(C)[C@H](CC[C@@H]4[C@@]5(C)CC[C@H](OC(C)=O)C(C)(C)[C@@H]5CC[C@]43C)[C@@H]12 | 11.3 | 13.9 | 9.6 | 13 | 18.5 | 13 | 9 | 16.1 | 10 | 9.1 | 11.6 | 10.5 | 16.8 | 9.3 | 10.6 | –
CCOC(=O)C[C@H]1O[C@@H]2[C@@H]3[C@H]4CC[C@@H]5[C@@]6(C)CC[C@H](OC(C)=O)C(C)(C)[C@@H]6CC[C@@]5(C)[C@]4(C)CC[C@@]31CCC2(C)C | 12 | 27.1 | – | 9.3 | 16.7 | 17.3 | – | 22.6 | 25.1 | 11.9 | – | 24.7 | 21.9 | – | 25.9 | growth inhibition (GI) (Homo sapiens): inactive; growth inhibition (GI) (DLD-1 [3]): inactive; growth inhibition (GI) (8505C [17]): inactive; growth inhibition (GI) (518A2): inactive
